ChEMBL document CHEMBL1139111, “Structure-activity relationship studies on quorum sensing ComX(RO-E-2) pheromone” (Bioorg Med Chem Lett, 2007)
*1 amine or outer side, *2 acyl side, *3 side chain or, on linkers, in order; H or OH if unused. Where a SMILES comes first, the peptide text is derived from it. [ ]: non-standard residue; d: D form. X1 = CC(C)=CCC/C(C)=C\C[C@@]12c3ccccc3N[C@@H]1N([*:1])C[C@@H]2C(=O)[*:2]

Experiments:
[1] = Activity at beta-galactosidase in Bacillus subtilis
Method in brief: (§1)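 B. subtilis tester strain carrying an srfA-lacZ fusion that responds to added pheromone. Overnight culture diluted 100-fold, added to sample solution, incubated 37 °C, 5 h, 150 rpm. β-Galactosidase measured with o-nitrophenyl-β-D-galactopyranoside at 30 °C, read at 420 nm. Analogs tested at concentrations up to 300 nM.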

Bacillus subtilis = experiment: Activity at beta-galactosidase in Bacillus subtilis relative to ComXRO-E-2; parameters: concentration or dose not given beside the values; method in brief: as §1

Compound: CC[C@H](C)[C@H](N)C(=O)N[C@@H](Cc1ccccc1)C(=O)N1C[C@H](C(=O)N[C@@H](CCC(=O)O)C(=O)O)[C@]2(C/C=C(/C)CCC=C(C)C)c3ccccc3N[C@H]12
- EC50 [1]: 20 nM
- Activity (Bacillus subtilis): 80%

Compound: CC[C@H](C)[C@H](NC(=O)[C@@H](C)N)C(=O)N[C@@H](Cc1ccccc1)C(=O)N1C[C@H](C(=O)N[C@@H](CCC(=O)O)C(=O)N[C@@H](CCC(N)=O)C(=O)O)[C@]2(C/C=C(/C)CCC=C(C)C)c3ccccc3N[C@H]12
- EC50 [1]: 3 nM
- Activity (Bacillus subtilis): 100%

Compound: CC(C)=CCC/C(C)=C\C[C@@]12c3ccccc3N[C@@H]1NC[C@@H]2C(=O)N[C@@H](CCC(=O)O)C(=O)N[C@@H](CCC(N)=O)C(=O)O
- EC50 [1]: > 300 nM
- Activity (Bacillus subtilis): 15%

Compound: CC[C@H](C)[C@H](N)C(=O)N[C@@H](Cc1ccccc1)C(=O)N1C[C@H](C(=O)O)[C@]2(C/C=C(/C)CCC=C(C)C)c3ccccc3N[C@H]12
- EC50 [1]: 160 nM
- Activity (Bacillus subtilis): 55%

Compound: CC(C)=CCC/C(C)=C\C[C@@]12c3ccccc3N[C@@H]1N(C(=O)[C@@H](N)Cc1ccccc1)C[C@@H]2C(=O)N[C@@H](CCC(=O)O)C(=O)N[C@@H](CCC(N)=O)C(=O)O
- EC50 [1]: 8 nM
- Activity (Bacillus subtilis): 70%

Compound: CC(C)=CCC/C(C)=C\C[C@@]12c3ccccc3N[C@@H]1N(C(=O)[C@@H](N)Cc1ccccc1)C[C@@H]2C(=O)N[C@@H](CCC(=O)O)C(=O)O
- EC50 [1]: 20 nM
- Activity (Bacillus subtilis): 60%

Compound: CC[C@H](C)[C@H](NC(=O)CN)C(=O)N[C@@H](Cc1ccccc1)C(=O)N1C[C@H](C(=O)O)[C@]2(C/C=C(/C)CCC=C(C)C)c3ccccc3N[C@H]12
- EC50 [1]: 130 nM
- Activity (Bacillus subtilis): 60%

Compound: CC[C@H](C)[C@H](NC(=O)CNC(=O)[C@H](C)N)C(=O)N[C@@H](Cc1ccccc1)C(=O)N1C[C@H](C(=O)N[C@@H](CCC(=O)O)C(=O)N[C@@H](CCC(N)=O)C(=O)O)[C@]2(C/C=C(/C)CCC=C(C)C)c3ccccc3N[C@H]12 (H-AGIF[X1]EQ-OH)
- EC50 [1]: 1 nM
- Activity (Bacillus subtilis): 100%

Compound: CC(C)=CCC/C(C)=C\C[C@@]12c3ccccc3N[C@@H]1N(C(=O)[C@H](Cc1ccccc1)NC(=O)[C@H](C)NC(=O)CN)C[C@@H]2C(=O)N[C@@H](CCC(=O)O)C(=O)N[C@@H](CCC(N)=O)C(=O)O (H-GAF[X1]EQ-OH)
- EC50 [1]: 10 nM
- Activity (Bacillus subtilis): 95%

Compound: CC[C@H](C)[C@H](NC(=O)CN)C(=O)N[C@@H](C)C(=O)N1C[C@H](C(=O)N[C@@H](CCC(=O)O)C(=O)N[C@@H](CCC(N)=O)C(=O)O)[C@]2(C/C=C(/C)CCC=C(C)C)c3ccccc3N[C@H]12 (H-GIA[X1]EQ-OH)
- EC50 [1]: 20 nM
- Activity (Bacillus subtilis): 90%

Compound: CC[C@H](C)[C@H](NC(=O)CN)C(=O)N[C@@H](Cc1ccccc1)C(=O)N1C[C@H](C(=O)N[C@@H](C)C(=O)N[C@@H](CCC(N)=O)C(=O)O)[C@]2(C/C=C(/C)CCC=C(C)C)c3ccccc3N[C@H]12 (H-GIF[X1]AQ-OH)
- EC50 [1]: 3 nM
- Activity (Bacillus subtilis): 100%

Compound: CC[C@H](C)[C@H](NC(=O)CN)C(=O)N[C@@H](Cc1ccccc1)C(=O)N1C[C@H](C(=O)N[C@@H](CCC(=O)O)C(=O)O)[C@]2(C/C=C(/C)CCC=C(C)C)c3ccccc3N[C@H]12 (H-GIF[X1]E-OH)
- EC50 [1]: 20 nM
- Activity (Bacillus subtilis): 80%

Compound: CC[C@H](C)[C@H](NC(=O)CN)C(=O)N[C@@H](Cc1ccccc1)C(=O)N1C[C@H](C(=O)N[C@@H](CCC(=O)O)C(=O)N[C@@H](C)C(=O)O)[C@]2(C/C=C(/C)CCC=C(C)C)c3ccccc3N[C@H]12 (H-GIF[X1]EA-OH)
- EC50 [1]: 20 nM
- Activity (Bacillus subtilis): 95%

Compound: CC[C@H](C)[C@H](NC(=O)CN)C(=O)N[C@@H](Cc1ccccc1)C(=O)N1C[C@H](C(=O)N[C@@H](CCC(=O)O)C(=O)N[C@@H](CCC(N)=O)C(=O)O)[C@]2(C/C=C(/C)CCC=C(C)C)c3ccccc3N[C@H]12 (H-GIF[X1]EQ-OH)
- EC50 [1]: 1 nM
- Activity (Bacillus subtilis): 100%

Compound: CC[C@H](C)[C@H](N)C(=O)N[C@@H](Cc1ccccc1)C(=O)N1C[C@H](C(=O)N[C@@H](CCC(=O)O)C(=O)N[C@@H](CCC(N)=O)C(=O)O)[C@]2(C/C=C(/C)CCC=C(C)C)c3ccccc3N[C@H]12 (H-IF[X1]EQ-OH)
- EC50 [1]: 6 nM
- Activity (Bacillus subtilis): 100%
